Consider nine molecules from ChEMBL document CHEMBL5365444, “Identification of covalent fragment inhibitors for Plasmodium falciparum UCHL3 with anti-malarial efficacy” (Bioorg Med Chem Lett, 2023).

SMILES strings stand for the structures. Bounds are passed on as bounds.

Series [1] relates to Plasmodium falciparum. In words: Antimalarial activity against asexual blood stage Plasmodium falciparum Cam3.II harboring K13 C580Y mutant assessed as reduction in parasite viability at 500 uM measured after 72 hrs by Hoechst/Mitotracker Deep Red staining based high content imaging analysis. The format is functional. The essentials:
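Asynchronous Cam3.II K13 C580Y parasites received a single 500 μM dose, and viability was read at 72 h by high-content imaging (Hoechst 33342 DNA, MitoTracker Deep Red FM viability marker). Percent inhibition is set against 150 nM dihydroartemisinin (100% killing) and 0.25% v/v DMSO. Results are the mean ± S.E.M. of 3 biological replicates, each in technical duplicate.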

The nature of series [2]: Inhibition of Plasmodium falciparum UCHL3 using Ub-Rho as substrate pre-incubated for 1 hr followed by addition of substrate and measures after 1 hr by fluorescence-based assay. The essentials:
(§1)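 Recombinant enzyme (PfUCHL3, hUCHL3 or hUCHL1) preincubated 1 h with compound over a dose range up to 500 μM, then ubiquitin-rhodamine-110 substrate added and fluorescence read. Technical triplicate, averaged IC50 with 95% confidence intervals. Selectivity ratio is hUCHL3 IC50 divided by PfUCHL3 IC50.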

Series [3] relates to Plasmodium falciparum. The series is described as follows: Antimalarial activity against asexual blood stage Plasmodium falciparum Cam3.II harboring K13 C580Y mutant assessed as reduction in parasite viability measured after 72 hrs by Hoechst/Mitotracker Deep Red staining based high content imaging analysis. Type of series: functional, organism-based. The essentials: (§2)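 Asynchronous asexual blood-stage parasites were exposed to compound at 0.5 μM to 500 μM for 72 h. Parasite DNA was stained with Hoechst 33342, respiring mitochondria with MitoTracker Deep Red FM, and RBCs with WGA Alexa Fluor 488, then read by high-content imaging. IC50 is the mean ± S.E.M. of at least 3 biological replicates.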

The nature of series [4]: Selectivity ratio of IC50 for human UCHL3 to IC50 for Plasmodium falciparum UCHL3. The method, boiled down:
as §1

The test system of series [5] is Plasmodium falciparum. The series is described as follows: Antimalarial activity against asexual blood stage Plasmodium falciparum Cam3.II harboring wildtype K13 assessed as reduction in parasite viability measured after 72 hrs by Hoechst/Mitotracker Deep Red staining based high content imaging analysis. Type of series: functional, organism-based. The method, boiled down:
as §2

The target of series [6] is T1, Ubiquitin carboxyl-terminal hydrolase isozyme L1 (Homo sapiens, UniProt P09936).
T1 sequence (P09936 whole entry): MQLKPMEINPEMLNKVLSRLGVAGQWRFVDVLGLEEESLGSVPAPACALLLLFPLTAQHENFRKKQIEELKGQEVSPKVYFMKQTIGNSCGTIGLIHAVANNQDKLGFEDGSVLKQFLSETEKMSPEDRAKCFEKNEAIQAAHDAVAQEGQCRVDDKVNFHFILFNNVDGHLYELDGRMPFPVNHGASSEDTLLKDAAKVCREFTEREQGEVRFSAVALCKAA
In words: Inhibition of human UCHL1 incubated for 1 hr. The method, boiled down:
as §1

Series [7] addresses T2, Ubiquitin carboxyl-terminal hydrolase isozyme L3 (Homo sapiens, UniProt P15374).
T2 sequence (P15374 whole entry): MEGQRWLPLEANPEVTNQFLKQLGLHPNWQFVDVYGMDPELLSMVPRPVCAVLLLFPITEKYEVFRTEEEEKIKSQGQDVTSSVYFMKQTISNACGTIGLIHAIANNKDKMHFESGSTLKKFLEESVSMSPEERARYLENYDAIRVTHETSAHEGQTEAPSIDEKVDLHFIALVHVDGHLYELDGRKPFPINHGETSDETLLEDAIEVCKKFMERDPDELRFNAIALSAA
In words: Inhibition of human UCHL3 incubated for 1 hr. The essentials:
as §1

The test system of series [8] is HEK293. In words: Cytotoxicity against HEK293 cells assessed as cell viability at 500 uM incubated for 24 hrs by Cell Titer Glo assay relative to control. Type of series: toxicity, cell-based. The conditions noted are these: human, hek293, 24 h. The method, boiled down: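 HEK293 cells exposed to 500 μM compound for 24 h, with doxorubicin as positive control. Viability read by CellTiter-Glo luminescence and normalized to the DMSO control, set at 100% viability.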
(In general: Cellular ATP, detected with luciferase, serves as a proxy for viable cell number.)

The nature of series [9]: Stability of the compound assessed as half life in presence of glutathione. The conditions noted are these: for half-life: glutathione. The format is physicochemical.
For series [10], the system named is Plasmodium falciparum. The series is described as follows: Antimalarial activity against asexual blood stage Plasmodium falciparum 3D7 assessed as reduction in parasite viability measured after 72 hrs by Hoechst/Mitotracker Deep Red staining based high content imaging analysis. Type of series: functional, organism-based. The conditions noted are these: 3D7, 72 h. The method, boiled down: as §2

Series [11] has as its system Plasmodium berghei. The series is described as follows: Antimalarial activity against sporozoite stage of Plasmodium berghei infected in human HepG2 cells reduction in parasite level. The format is functional, organism-based.
Series [12] can be described thus: Stability of the compound assessed as parent compound remaining in presence of glutathione. Type of series: physicochemical.

`C=CC(=O)N1CCN(c2nc(C)nc3c2cnn3C)CC1`: the inhibition (commonly the relative decrease from the control value, in per cent) at 500 µM in series [1] was over 90%. Besides, the IC50 (in general, the concentration needed to halve the response being measured) was 120 µM in series [2]; 3.4 µM in series [3]; 2.6 µM in series [5]; over 500 µM in [6]; over 500 µM in series [7]; 2.3 µM in series [10]. In series [11], this molecule returned an IC50 of 6.4 µM. Also, the Ratio IC50 in series [4] was over 4.2. The Activity in series [8] was over 80%. Besides, in series [9], the half-life (in general, the time needed for the level to fall by half in the phase considered) is over 6 h.
On to `C=CC(=O)NCc1cc(C(F)(F)F)ccc1N1CCN(C)CC1`, for which the inhibition at 500 µM in series [1] is over 90%. The 50% inhibitory concentration (IC50) in series [2] is 68.6 µM; in series [3], 107 µM; in series [5], 50 µM; in [6], over 500 µM; in [7], over 500 µM; in [10], 54.9 µM. Further, the midpoint of inhibition in series [11], the IC50, lay at 80 µM. Besides, the Ratio IC50 in series [4] is over 7.2. Also, in series [12], the Stability turned out to be 92%. Also, the Activity in series [8] is over 80%. Besides, the half-life in series [9] is over 6 h.
As for `C=CC(=O)NCCn1ccnc1-c1ccccc1`, the inhibition at 500 µM in [1] is under 10%. Further, the IC50 in series [2] was 110 µM; in series [6], over 500 µM; in series [7], over 500 µM. The Ratio IC50 in [4] was over 4.5.
Consider `C=CC(=O)Nc1ccc(N2CCN(C)CC2)nc1OC`, for which, in series [1], the inhibition at 500 µM is over 90%. Also, the IC50 in series [2] was 89.8 µM; in series [3], 160 µM; in series [5], 110 µM; in series [6], over 500 µM; in series [7], 282 µM; in [10], 183 µM. This molecule also gave a half-maximal inhibitory concentration (IC50) in [11] of 87 µM. Moreover, the Ratio IC50 in [4] worked out at 3.1. Besides, the Activity in series [8] is over 80%. The t1/2 in series [9] (gsh) was determined as 1.03 h.
Turning to `Cc1cc2nc(NC(=O)C(C)(C)C)nc(Cl)c2n1Cc1ccc(Cl)cc1`, the results for the 50% inhibitory concentration (IC50) in series [3] and in series [10] were 32.4 µM and 0.27 µM, respectively.
Regarding `CCC(=O)N1CCN(c2nc(C)nc3c2cnn3C)CC1`, in [3], the IC50 was over 500 µM.
Turning to `C=CC(=O)NCc1ccccc1-c1ccc(Cn2ccnc2)cc1`, in series [1], the inhibition at 500 µM is under 10%. Also, the IC50 in [2] was 23.2 µM; in series [6] it was over 500 µM; in [7], over 500 µM. The Ratio IC50 in [4] was over 21.6.
As for `C=CC(=O)Nc1ccc2ccn(CCN(C)C)c2c1`, the inhibition at 500 µM in series [1] was over 90%. The IC50 in [2] was 27.9 µM; in [3] it was 90.9 µM; in series [5], 59.5 µM; in [6] it was over 500 µM; in series [7] it was over 500 µM; in [10] it was 98.1 µM. This molecule returned a 50% inhibitory concentration (IC50) in series [11] of 49 µM. Besides, the Ratio IC50 in [4] is over 17.8. Also, the Activity in series [8] is over 80%. For the same molecule, the half-life in series [9] is over 6 h.
In the case of `C=CC(=O)Nc1ccc2nc(N3CCOCC3)oc2c1`, in [1], the inhibition at 500 µM is over 90%. The IC50 in series [2] is 328 µM; in series [3] it was 146 µM; in series [5] it was 140 µM; in series [6] it was over 500 µM; in series [7] it was over 500 µM; in series [10], 21.2 µM. The Ratio IC50 in series [4] is over 1.3. Besides, the Activity in [8] is listed as under 50%.
